Molecules are shown by their SMILES. About 510 (4.6%) of roughly 11,000 compounds were called active. This excerpt belongs to a sample that is enriched for actives. Unmarked numbers belong to inactive results.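 Rule for the calls: active = inhibition of at least 40% at 10 µM in either of the two replicates; inactive = the rest.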

For this experiment, the system named is intestinal alkaline phosphatase [Mus musculus]. As to the kind of experiment: inhibitors of mouse IAP, confirmation, biochemical, luminescence, single concentration (AID 434971).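 Note: plate controls were DMSO wells with enzyme for no effect and buffer wells lacking enzyme for full effect.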 The note with it: purified mouse IAP, CDP-Star luminescence, 30 min; at 10 µM; hits give high values. In short, it runs like this:
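Assay system: Mouse IAP enzyme | Control set: no-enzyme negative control wells | Timing: 30 min reaction at room temperature | Probe or stimulus: CDP-Star | Medium: DEA buffer containing ZnCl2 and MgCl2 | Technique: Luminescence from CDP-Star dephosphorylation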
On to `O=C1NC(=O)N(Cc2ccco2)C(=O)/C1=C\c1cccn1CCOc1ccccc1`, for which the inhibition is 50.6% (active).

As to `Cc1cc(C)cc(NC(=S)NC2CC3CCCC(C2)N3Cc2cccs2)c1` (centres undefined), the inhibition was -150%.

As to `O=C1NC(=O)N(Cc2ccco2)C(=O)/C1=C\c1ccc(-c2ccc(F)cc2)o1`, the inhibition is 83.5% (active).

Turning to `COc1ccc(N2C(=O)/C(=C/c3ccco3)C(=O)NC2=S)cc1`, the inhibition was 43.2% (active).

As a reminder, the inhibition is the change of the read-out against control, counted positive when it falls.

Values taken from PubChem BioAssay AID434971 (Sanford-Burnham Center for Chemical Genomics, 2010).
